Assay results published in ChEMBL document CHEMBL1125510, “Analogs of the delta opioid receptor selective cyclic peptide [2-D-penicillamine,5-D-penicillamine]-enkephalin: 2',6'-dimethyltyrosine and Gly3-Phe4 amide bond isostere substitutions” (J Med Chem, 1992).

Tests used:
Mus musculus [1] = organism: Mus musculus; assay: Concentration of the Compound that inhibits electrically-induced contractions of the mouse vas deferens by 50%; type: functional, organism-based
Summary of the method: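 Electrically stimulated isolated mouse vas deferens at 37 °C. Buffer had no tyrosine, ascorbic acid or disodium edetate. IC50 is the concentration that halves contractions, given as mean ± SD of two or three experiments.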

NG108-15 = assay: Concentration that inhibited PGE-stimulated cAMP formation by 50%, in NG108-15 cells.; type: functional, cell-based; settings: Murinae
Summary of the method: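 NG108-15 neuroblastoma cells stimulated with PGE1. cAMP measured by radioimmunoassay. EC50 is the concentration that inhibits 50% of stimulated cAMP formation, given as mean ± SD of two determinations.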

Mus musculus [2] = organism: Mus musculus; assay: Antinociceptive effect determined at 30 min post injection by tail flick test; type: functional, organism-based
Summary of the method: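 Male CD-1 mice, 20–30 g, screened beforehand (TFL ≤ 4.0 s or HPL ≤ 15 s). Groups of 10 dosed sc with vehicle or 10, 30 or 100 mg/kg at 10 mL/kg. Radiant-heat beam focused on blackened tail, and withdrawal latency read by photosensor as the mean of two readings (12 s cutoff). ED50 ± SE in mg/kg taken at 30 min.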

Mus musculus [3] = organism: Mus musculus; assay: Antinociceptive effect determined at 30 min post injection by writhing test; type: functional, organism-based
Mus musculus [4] = assay: Antinociceptive effect determined at 30 min post injection by writhing test; Inactive at 30 mg/kg, the highest dose tested.; type: functional, organism-based; parameters: dose 30 mg/kg
[5] = molecular target: Delta-type opioid receptor (Rattus norvegicus, UniProt P33533); assay: Compound was evaluated for its binding affinity by displacement [3H]- DSLET from Opioid receptor delta 1 by using opioid radioligand binding assay
Chain of Delta-type opioid receptor (P33533 whole entry): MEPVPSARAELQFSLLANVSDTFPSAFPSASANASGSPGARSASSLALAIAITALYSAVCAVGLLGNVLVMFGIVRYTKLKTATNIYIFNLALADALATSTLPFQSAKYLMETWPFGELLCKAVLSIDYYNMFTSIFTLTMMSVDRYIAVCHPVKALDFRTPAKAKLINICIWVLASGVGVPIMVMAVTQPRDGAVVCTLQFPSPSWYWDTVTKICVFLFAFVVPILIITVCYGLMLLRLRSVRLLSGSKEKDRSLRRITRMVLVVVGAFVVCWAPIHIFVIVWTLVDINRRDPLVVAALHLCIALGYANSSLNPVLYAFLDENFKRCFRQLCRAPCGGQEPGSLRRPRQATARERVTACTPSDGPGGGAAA
Summary of the method: (§1)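 Male Sprague-Dawley rat forebrain membranes in 50 mM Tris, pH 7.4. Competition against [3H]DSLET (2 nM final, δ) or [3H]DAMPGO (4 nM final, μ). Nonspecific binding defined with 10 μM levorphan. Incubated 60–90 min at 25 °C, then filtered on GF/B and counted. Ki given as mean ± SEM from at least three experiments.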

Mu-type opioid receptor = Mu-type opioid receptor (Rattus norvegicus, UniProt P33535); assay: Compound was evaluated for its binding affinity by displacement of [3H]- DAMPGO from opioid receptor mu by using opioid radioligand binding assay; summary of the method: as §1
Chain of Mu-type opioid receptor (P33535 whole entry): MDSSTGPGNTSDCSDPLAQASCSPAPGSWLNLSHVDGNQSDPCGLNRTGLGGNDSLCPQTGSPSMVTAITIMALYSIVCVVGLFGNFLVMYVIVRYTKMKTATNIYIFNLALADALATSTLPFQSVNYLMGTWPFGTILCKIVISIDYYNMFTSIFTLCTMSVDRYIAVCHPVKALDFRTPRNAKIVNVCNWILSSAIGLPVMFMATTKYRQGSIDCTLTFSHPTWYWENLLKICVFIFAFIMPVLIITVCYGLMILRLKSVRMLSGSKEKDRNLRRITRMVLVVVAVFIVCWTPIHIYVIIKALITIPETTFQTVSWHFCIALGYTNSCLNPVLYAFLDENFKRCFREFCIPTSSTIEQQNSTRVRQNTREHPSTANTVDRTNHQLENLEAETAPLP

[6] = molecular target: Mu-type opioid receptor (Rattus norvegicus) (UniProt P33535); assay: Ratio on opioid receptor mu (ki(nM)) to the opioid receptor delta (Ki(nM))
Chain of Mu-type opioid receptor (Rattus norvegicus) (P33535 whole entry): as above

Compound	Ki [5] [nM]	Ki (Mu-type opioid receptor) [nM]	Ratio [6]	further results
CC1(C)SSC(C)(C)[C@@H](NC(=O)[C@@H](N)Cc2ccc(O)cc2)C(=O)NCC(=O)N[C@@H](Cc2ccccc2)C(=O)N[C@H]1C(=O)O				EC50 (Mus musculus [1]; Mus musculus): 5.2 nM; EC50 (NG108-15): 18 nM
COC(=O)[C@@H]1NC(=O)[C@H](Cc2ccccc2)NC(=O)CNC(=O)[C@H](NC(=O)[C@@H](N)Cc2c(C)cc(O)cc2C)C(C)(C)SSC1(C)C.Cl				EC50 (Mus musculus [1]; Mus musculus): 0.65 nM; EC50 (Mus musculus [2]): 40 mg/kg; EC50 (Mus musculus [3]): 2.1 mg/kg; EC50 (NG108-15): 1.1 nM
COC(=O)[C@@H]1NC(=O)[C@H](Cc2ccccc2)NC(=O)CNC(=O)[C@H](NC(=O)[C@@H](N)Cc2ccc(O)cc2)C(C)(C)SSC1(C)C.Cl				EC50 (Mus musculus [1]; Mus musculus): 10.5 nM; EC50 (Mus musculus [4]): Not Active; EC50 (NG108-15): 21 nM
COC(=O)[C@H]1NC(=O)C(Cc2ccccc2)OCCNC(=O)[C@@H](NC(=O)[C@@H](N)Cc2c(C)cc(O)cc2C)C(C)(C)SSC1(C)C (single isomer, unassigned; less polar) [listing 1 of 2 here]	43	6.5		EC50 (Mus musculus [1]): 143 nM
COC(=O)[C@H]1NC(=O)C(Cc2ccccc2)/C=C\CNC(=O)[C@@H](NC(=O)[C@@H](N)Cc2c(C)cc(O)cc2C)C(C)(C)SSC1(C)C (single isomer, unassigned; less polar) [listing 1 of 2 here]	45	32		EC50 (Mus musculus [1]): > 1000 nM
COC(=O)[C@H]1NC(=O)C(Cc2ccccc2)CCCNC(=O)[C@@H](NC(=O)[C@@H](N)Cc2c(C)cc(O)cc2C)C(C)(C)SSC1(C)C (single isomer, unassigned; less polar) [listing 1 of 2 here]	79	176		
COC(=O)[C@H]1NC(=O)C(Cc2ccccc2)/C=C\CNC(=O)[C@@H](NC(=O)[C@@H](N)Cc2c(C)cc(O)cc2C)C(C)(C)SSC1(C)C (single isomer, unassigned; less polar) [listing 2 of 2 here]			0.7	
COC(=O)[C@H]1NC(=O)C(Cc2ccccc2)CCCNC(=O)[C@@H](NC(=O)[C@@H](N)Cc2c(C)cc(O)cc2C)C(C)(C)SSC1(C)C (single isomer, unassigned; less polar) [listing 2 of 2 here]			2.3	
COC(=O)[C@H]1NC(=O)C(Cc2ccccc2)OCCNC(=O)[C@@H](NC(=O)[C@@H](N)Cc2c(C)cc(O)cc2C)C(C)(C)SSC1(C)C (single isomer, unassigned; less polar) [listing 2 of 2 here]			0.15	
COC(=O)[C@H]1NC(=O)C(Cc2ccccc2)OCCNC(=O)[C@@H](NC(=O)[C@@H](N)Cc2c(C)cc(O)cc2C)C(C)(C)SSC1(C)C (single isomer, unassigned; more polar) [listing 1 of 2 here]	91	150		EC50 (Mus musculus [1]): > 1000 nM
COC(=O)[C@H]1NC(=O)C(Cc2ccccc2)/C=C\CNC(=O)[C@@H](NC(=O)[C@@H](N)Cc2c(C)cc(O)cc2C)C(C)(C)SSC1(C)C (single isomer, unassigned; more polar) [listing 1 of 2 here]	2.3	1.1		EC50 (Mus musculus [1]): 247 nM
COC(=O)[C@H]1NC(=O)C(Cc2ccccc2)CCCNC(=O)[C@@H](NC(=O)[C@@H](N)Cc2c(C)cc(O)cc2C)C(C)(C)SSC1(C)C (single isomer, unassigned; more polar) [listing 1 of 2 here]	21	11		EC50 (Mus musculus [1]; Mus musculus): > 1000 nM
COC(=O)[C@H]1NC(=O)C(Cc2ccccc2)/C=C\CNC(=O)[C@@H](NC(=O)[C@@H](N)Cc2c(C)cc(O)cc2C)C(C)(C)SSC1(C)C (single isomer, unassigned; more polar) [listing 2 of 2 here]			0.5	
COC(=O)[C@H]1NC(=O)C(Cc2ccccc2)CCCNC(=O)[C@@H](NC(=O)[C@@H](N)Cc2c(C)cc(O)cc2C)C(C)(C)SSC1(C)C (single isomer, unassigned; more polar) [listing 2 of 2 here]			0.5	
COC(=O)[C@H]1NC(=O)C(Cc2ccccc2)OCCNC(=O)[C@@H](NC(=O)[C@@H](N)Cc2c(C)cc(O)cc2C)C(C)(C)SSC1(C)C (single isomer, unassigned; more polar) [listing 2 of 2 here]			1.7	
